Activity calls are given as the source filed them. The calls are words filed in the database; no cut-off is given here.
Tests used:
Plasmodium falciparum [1] = assay: Antimalarial activity against chloroquine-resistant blood stage Plasmodium falciparum W2 infected in human erythrocytes assessed as parasite growth inhibition at 10 ug/ml incubated for 24 hrs followed by [3H]-hypoxanthine addition and further incubated for 24 hrs followed by cooling and measured after 24 hrs by beta radiation counter analysis relative to control; assay type: functional; conditions: W2, Erythrocyte, time 72 hrs
Method in brief: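 P. falciparum W2 grown in human O+ erythrocytes in RPMI 1640 with 10% human plasma, at 1% parasitemia and 2.5% hematocrit. Compounds diluted with 4% DMSO and medium, tested in triplicate. [3H]-hypoxanthine incorporation read; inhibition calculated against untreated parasites.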

[2] = Hemolytic activity in human erythrocytes measured after 1 hr by microtiter plate method; assay type: ADME, cell-based, Erythrocyte; conditions: read-out: CC50
Method in brief: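 Fresh human O⁺ erythrocytes were washed three times in PBS and used at 1% hematocrit. Compounds dissolved in PBS were added in triplicate and incubated 1 h; saponin 1% v/v served as the full-lysis control. After centrifugation, haemoglobin released into the supernatant was read at 540 nm and hemolysis CC50 derived.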

Hemozoin [3] = assay: Inhibition of beta-hematin formation measured after 24 hrs by spectrophotometry analysis
Method in brief: (§1)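 Haemin (0.5 mg/mL in 0.2 M NaOH) was mixed with 3 M sodium acetate, 17.4 M acetic acid and compound, tested at up to 2.5 mM. Incubation was 24 h at 37 °C. Pellets were washed with DMSO twice and water, dissolved in 0.1 M NaOH, and read at 405 nm. Inhibition was taken against a no-compound control, at least twice in triplicate. Chloroquine was the positive control. CQ index = IC50 CQ / IC50 compound.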

Plasmodium berghei [4] = assay: Antimalarial activity against Plasmodium berghei NK65 infected in Swiss mouse assessed as decrease in parasitemia at 50 mg/kg, po qd administered via gavage for 4 consecutive days and measured up to 8 days by optical microscopy analysis; assay type: functional, organism-based; conditions: time day <=8
Method in brief: (§2)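 Adult Swiss mice (4-6 weeks, n=5/group) inoculated i.p. with 10⁶ P. berghei NK65-infected red cells. Dosing began 1 h post-infection, once daily for 4 consecutive days by oral gavage or i.p. Vehicle was DMSO 20% in saline. Tail blood smears were taken on days 4–8, methanol-fixed, panoptic-stained and read by light microscopy. Inhibition = [(C−T)/C]×100 versus vehicle controls. Means ± SEM.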

Plasmodium berghei [5] = assay: Antimalarial activity against Plasmodium berghei NK65 infected in Swiss mouse assessed as increase in mouse survival at 50 mg/kg, po qd administered via gavage for 4 consecutive days and […] relative to control; assay type: functional
Method in brief: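 Swiss mice, 4–6 weeks, n=5 per group, infected i.p. with 10⁶ P. berghei NK65-infected red cells. Treated once daily for 4 consecutive days starting 1 h post-infection, dosed by oral gavage in 20% DMSO. Vehicle controls received DMSO in saline. Survival followed up to 30 days; Mantel-Cox test. One experiment of two replicates.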

Plasmodium falciparum [6] = assay: Antimalarial activity against chloroquine-resistant blood stage Plasmodium falciparum W2 infected in human erythrocytes assessed as parasite growth inhibition incubated for 24 hrs followed by [3H]-hypoxanthine addition and further incubated for 24 hrs followed by cooling and measured after 24 hrs by beta radiation counter analysis; assay type: functional, organism-based; conditions: W2, Erythrocyte
Method in brief: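 W2 P. falciparum cultured in O+ human erythrocytes in RPMI 1640 plus 10% human plasma, at 1% parasitemia and 2.5% hematocrit. At least five compound concentrations, each in triplicate. Growth measured as [3H]-hypoxanthine uptake relative to untreated parasites. IC50 derived from two independent experiments.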

[7] = Cytotoxicity against human HepG2 cells assessed as reduction in cell growth measured after 72 hrs by alamar blue assay; assay type: cell-based
Method in brief: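 HepG2 cells in phenol red-free RPMI-1640 with 10% FBS were seeded at 10⁴ cells/well. After 24 h they were exposed to five concentrations in triplicate for 72 h at 37 °C, 5% CO₂. AlamarBlue (20%) was added for 24 h, and absorbance was read at 570/600 nm. CC50 came from non-linear regression, two independent experiments. Gentian violet served as the cytotoxic control.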

Hemozoin [8] = assay: Potency index, ratio of chloroquine IC50 to test compound IC50 for inhibition of beta-hematin formation measured after 24 hrs by spectrophotometry analysis; method in brief: as §1
[9] = Selectivity index, ratio of CC50 for human HepG2 cells assessed as cell growth inhibition measured after 72 hrs by alamar blue assay to IC50 for chloroquine-resistant blood stage Plasmodium falciparum W2 infected in human erythrocytes assessed as parasite growth inhibition incubated for 24 hrs followed by [3H]-hypoxanthine addition and further incubated for 24 hrs followed by cooling and measured after 24 hrs by beta radiation counter analysis; assay type: toxicity, cell-based; conditions: read-out: Ratio CC50/IC50
Plasmodium berghei [10] = assay: Antimalarial activity against Plasmodium berghei NK65 infected in Swiss mouse assessed as decrease in parasitemia at 100 mg/kg, po qd administered via gavage for 4 consecutive days and measured up to 8 days by optical microscopy analysis; assay type: functional, organism-based; conditions: time day <=8; method in brief: as §2
Plasmodium berghei [11] = assay: Antimalarial activity against Plasmodium berghei NK65 infected in Swiss mouse assessed as decrease in parasitemia at 100 mg/kg, ip qd administered via gavage for 4 consecutive days and measured up to 8 days by optical microscopy analysis; assay type: functional, organism-based; conditions: time day <=8; method in brief: as §2
Plasmodium berghei [12] = assay: Antimalarial activity against Plasmodium berghei NK65 infected in Swiss mouse assessed as increase in mouse survival at 100 mg/kg, po qd administered via gavage for 4 consecutive days and […] relative to control; assay type: functional, organism-based
Method in brief: (§3)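 Swiss mice (n=5/group) infected i.p. with 10⁶ P. berghei NK65 red cells, then treated 1 h later, once daily for 4 days, orally by gavage or i.p. Vehicle was DMSO in saline. Survival was followed to 30 days post-infection and compared with vehicle by Mantel-Cox test. One experiment of two replicates.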

Plasmodium berghei [13] = assay: Antimalarial activity against Plasmodium berghei NK65 infected in Swiss mouse assessed as decrease in parasitemia at 25 to 50 mg/kg, ip qd administered via gavage for 4 consecutive days and measured up to 8 days by optical microscopy analysis; assay type: functional, organism-based; conditions: dose 25-50 mg/kg, time day <=8; method in brief: as §2
Plasmodium berghei [14] = assay: Antimalarial activity against Plasmodium berghei NK65 infected in Swiss mouse assessed as effect on mouse survival at 25 to 50 mg/kg, ip qd administered via gavage for 4 consecutive days and […] by optical microscopy analysis; assay type: functional, organism-based; conditions: dose 25-50 mg/kg; method in brief: as §3

O=C(N/N=C/C=C/c1ccccc1)c1nc(-c2ccc([N+](=O)[O-])cc2)no1
inhibition at 10 µg/mL (Plasmodium falciparum [1]): 25.7%

COc1cc(/C=N/NC(=O)c2nc(-c3ccc(F)cc3)no2)ccc1O
inhibition at 10 µg/mL (Plasmodium falciparum [1]): 24.7%

COc1ccc(-c2noc(C(=O)N/N=C/c3ccc(O)c(OC)c3)n2)cc1
inhibition at 10 µg/mL (Plasmodium falciparum [1]): 42.2%

O=C(N/N=C/C=C/c1ccccc1)c1nc(-c2ccc(Cl)cc2)no1
inhibition at 10 µg/mL (Plasmodium falciparum [1]): 28.8%

O=C(N/N=C/c1ccc2c(c1)OCO2)c1nc(-c2ccc([N+](=O)[O-])cc2)no1
inhibition at 10 µg/mL (Plasmodium falciparum [1]): 33.9%

O=C(N/N=C/C=C/c1ccccc1)c1nc(-c2ccccc2)no1
inhibition at 10 µg/mL (Plasmodium falciparum [1]): 51%

O=C(N/N=C/c1ccc2c(c1)OCO2)c1nc(-c2ccccc2)no1
inhibition at 10 µg/mL (Plasmodium falciparum [1]): 27.5%

COc1cc(/C=N/NC(=O)c2nc(-c3ccc(Cl)cc3)no2)ccc1O
inhibition at 10 µg/mL (Plasmodium falciparum [1]): 37%

CCN(CC)CCCC(C)Nc1ccnc2cc(Cl)ccc12 (stereo unspecified) [CHLOROQUINE]
HC50 at 1 h [2]: > 100 µg/mL | IC50 (Hemozoin [3]): 800 µM | Activity (Plasmodium berghei [4]): Active | Activity (Plasmodium berghei [5]): 100%

COc1cc(/C=N/NC(=O)c2nc(-c3ccc(O)cc3)no2)ccc1O
inhibition at 10 µg/mL (Plasmodium falciparum [1]): 58.8% | IC50 (Plasmodium falciparum [6]): 1.9 µM | CC50 at 72 h [7]: > 200 µM | HC50 at 1 h [2]: > 100 µg/mL | IC50 (Hemozoin [3]): > 2000 µM

O=C(N/N=C/c1ccc2c(c1)OCO2)c1nc(-c2ccc(O)cc2)no1
inhibition at 10 µg/mL (Plasmodium falciparum [1]): 71.9% | IC50 (Plasmodium falciparum [6]): 1.5 µM | CC50 at 72 h [7]: > 200 µM | HC50 at 1 h [2]: > 100 µg/mL | IC50 (Hemozoin [3]): 800 µM | Ratio IC50 (Hemozoin [8]): 1

Cc1ccc(-c2noc(C(=O)N/N=C/c3ccc4c(c3)OCO4)n2)cc1
inhibition at 10 µg/mL (Plasmodium falciparum [1]): 21.9%

COc1ccc(-c2noc(C(=O)N/N=C/c3ccc4c(c3)OCO4)n2)cc1
inhibition at 10 µg/mL (Plasmodium falciparum [1]): 27.5%

O=C(N/N=C/C=C/c1ccccc1)c1nc(-c2ccc(Br)cc2)no1
inhibition at 10 µg/mL (Plasmodium falciparum [1]): 58.8%

COc1ccc(-c2noc(C(=O)N/N=C/C=C/c3ccccc3)n2)cc1
inhibition at 10 µg/mL (Plasmodium falciparum [1]): 26.1%

COc1cc(/C=N/NC(=O)c2nc(-c3ccccc3)no2)ccc1O
inhibition at 10 µg/mL (Plasmodium falciparum [1]): 55.4%

O[C@@H](c1cc(C(F)(F)F)nc2c(C(F)(F)F)cccc12)[C@H]1CCCCN1 [(S,R)-MEFLOQUINE]
inhibition at 10 µg/mL (Plasmodium falciparum [1]): 100% | IC50 (Plasmodium falciparum [6]): 0.04 µM | CC50 at 72 h [7]: 11.8 µM | selectivity ratio at 72 h [9]: 295

COc1cc(/C=N/NC(=O)c2nc(-c3ccc(Br)cc3)no2)ccc1O
inhibition at 10 µg/mL (Plasmodium falciparum [1]): 71.1% | IC50 (Plasmodium falciparum [6]): 0.07 µM | CC50 at 72 h [7]: 16.9 µM | selectivity ratio at 72 h [9]: 241 | HC50 at 1 h [2]: 33 µg/mL | IC50 (Hemozoin [3]): 900 µM | Ratio IC50 (Hemozoin [8]): 0.8 | Activity (Plasmodium berghei [10]): inactive | Activity (Plasmodium berghei [11]): inactive | Activity (Plasmodium berghei [12]): inactive

O=C(N/N=C/C=C/c1ccccc1)c1nc(-c2ccc(F)cc2)no1
inhibition at 10 µg/mL (Plasmodium falciparum [1]): 34.3%

O=C(N/N=C/C=C/c1ccccc1)c1nc(-c2ccc(O)cc2)no1
inhibition at 10 µg/mL (Plasmodium falciparum [1]): 39.1%

O=C(N/N=C/c1ccc2c(c1)OCO2)c1nc(-c2ccc(Cl)cc2)no1
inhibition at 10 µg/mL (Plasmodium falciparum [1]): 53%

Cc1ccc(-c2noc(C(=O)N/N=C/C=C/c3ccccc3)n2)cc1
inhibition at 10 µg/mL (Plasmodium falciparum [1]): 52.7%

COc1cc(/C=N/NC(=O)c2nc(-c3ccc([N+](=O)[O-])cc3)no2)ccc1O
inhibition at 10 µg/mL (Plasmodium falciparum [1]): 68.7% | IC50 (Plasmodium falciparum [6]): 0.2 µM | CC50 at 72 h [7]: 14.8 µM | selectivity ratio at 72 h [9]: 74 | HC50 at 1 h [2]: > 100 µg/mL | IC50 (Hemozoin [3]): > 2000 µM | Activity (Plasmodium berghei [13]): Active | Activity (Plasmodium berghei [14]): inactive

COc1cc(/C=N/NC(=O)c2nc(-c3ccc(C)cc3)no2)ccc1O
inhibition at 10 µg/mL (Plasmodium falciparum [1]): 61.1% | IC50 (Plasmodium falciparum [6]): 0.12 µM | CC50 at 72 h [7]: 46.6 µM | selectivity ratio at 72 h [9]: 388 | HC50 at 1 h [2]: > 100 µg/mL | IC50 (Hemozoin [3]): 600 µM | Ratio IC50 (Hemozoin [8]): 1.3 | Activity (Plasmodium berghei [10]): inactive | Activity (Plasmodium berghei [11]): inactive | Activity (Plasmodium berghei [12]): inactive

O=C(N/N=C/c1ccc2c(c1)OCO2)c1nc(-c2ccc(Br)cc2)no1
inhibition at 10 µg/mL (Plasmodium falciparum [1]): 45.3%

O=C(N/N=C/c1ccc2c(c1)OCO2)c1nc(-c2ccc(F)cc2)no1
inhibition at 10 µg/mL (Plasmodium falciparum [1]): 31.6%

From ChEMBL document CHEMBL4715768, “Conjugation of N-acylhydrazone and 1,2,4-oxadiazole leads to the identification of active antimalarial agents” (Bioorg Med Chem, 2016)
